Data: ChEMBL document CHEMBL1138317, “Antibacterial oxazolidinones possessing a novel C-5 side chain. (5R)-trans-3-[3-Fluoro-4- (1-oxotetrahydrothiopyran-4-yl)phenyl]-2- oxooxazolidine-5-carboxylic acid amide (PF-00422602), a new lead compound” (J Med Chem, 2007)
In brackets after ≈: the same amount, converted by molar mass. Activity calls are given as the source filed them. The calls are words filed in the database; no cut-off is given here.

What was measured:
[1] = system: Escherichia coli; experiment: Inhibition of protein synthesis in Escherichia coli by cell-free transcription-translation assay; assay type: functional
Outline: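 E. coli cell-free coupled transcription/translation run in microtiter format with a luciferase reporter; luminescence was the read-out for protein synthesis.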

[2] = system: Rattus norvegicus; experiment: Effect on hematology in Sprague-Dawley rat assessed as increase in red blood cells at 600 mg/kg/day, po after 14 days; assay type: ADME, organism-based; parameters: route oral; conditions: in vivo, 336 h
Outline: (§1)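 Female Sprague-Dawley rats received vehicle or drug by oral gavage daily for 14 days, at doses of 40-1000 (mg/kg)/day across the studies. End points were moribundity or lethality, hematology (RBC, hemoglobin, hematocrit, reticulocytes), bone marrow M:E ratio and plasma AUC(0-24).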

[3] = system: Rattus norvegicus; experiment: Toxicity in Sprague-Dawley rat at 600 mg/kg/day, po after 14 days; assay type: organism-based; parameters: route oral; conditions: in vivo, 336 h; outline: as §1
[4] = system: Staphylococcus aureus; experiment: Antibacterial activity against methicillin-resistant Staphylococcus aureus SA1417 by micro-broth technology; assay type: functional
[5] = target: T1, Cytochrome P450 1A2 (Homo sapiens, UniProt P05177); experiment: Inhibition of human liver microsome CYP1A2; assay type: ADME, microsomes
T1 sequence (P05177 whole entry): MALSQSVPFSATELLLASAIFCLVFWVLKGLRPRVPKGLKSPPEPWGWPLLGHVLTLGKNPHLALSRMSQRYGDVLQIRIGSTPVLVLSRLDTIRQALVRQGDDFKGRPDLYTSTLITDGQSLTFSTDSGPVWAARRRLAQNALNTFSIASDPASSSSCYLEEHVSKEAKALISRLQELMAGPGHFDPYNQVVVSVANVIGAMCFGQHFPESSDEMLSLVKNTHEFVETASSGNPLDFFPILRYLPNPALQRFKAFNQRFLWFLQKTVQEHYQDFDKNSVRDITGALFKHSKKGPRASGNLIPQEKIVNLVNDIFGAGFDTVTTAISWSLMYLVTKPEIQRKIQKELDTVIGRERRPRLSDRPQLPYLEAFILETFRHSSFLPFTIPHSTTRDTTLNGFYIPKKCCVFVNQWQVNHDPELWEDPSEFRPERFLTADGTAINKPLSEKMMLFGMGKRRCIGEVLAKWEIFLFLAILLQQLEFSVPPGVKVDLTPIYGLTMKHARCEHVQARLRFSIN
Outline: (§2)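 Done in duplicate with 0.03-0.2 mg/mL human liver microsomes, 1 mM NADPH and 50 mM potassium phosphate, pH 7.4. Probe substrates: 30 µM phenacetin (1A2), 7.5 µM diclofenac (2C9), 50 µM […], 10 µM dextromethorphan (2D6), and 50 µM phenacetin, 50 µM midazolam or 1.5 µM felodipine (3A4). Drug was tested at 0-1000 µM. Reactions were quenched with ice-cold acetonitrile after 7-30 min and analysed by LC/MS.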

[6] = system: Rattus norvegicus; experiment: Bioavailability in Sprague-Dawley rat at 20 mg/kg, po; assay type: ADME, organism-based; conditions: in vivo
[7] = system: Staphylococcus; experiment: Bacteriostatic activity against Staphylococcus after 48 hrs by time kill study; assay type: functional, organism-based
[8] = system: Streptococcus pneumoniae; experiment: Antibacterial activity against levofloxacin-penicillin-resistant Streptococcus pneumoniae SV1 SP3 by microbroth technology; assay type: functional
Outline: (§3)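 Drug-resistant panel strains (levofloxacin/oxacillin-resistant S. aureus, levofloxacin/penicillin-resistant S. pneumoniae, vancomycin-resistant E. faecalis and E. faecium). Broth microdilution MIC in µg/mL; value reported as MIC90 across the strains of each resistant group.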

[9] = Cmax in Sprague-Dawley rat at 20 mg/kg, po; assay type: ADME, organism-based; parameters: dose 20 mg/kg, route oral; conditions: in vivo
[10] = AUC in mouse at 20 mg/kg, po; assay type: ADME, organism-based; parameters: dose 20 mg/kg, route oral; conditions: plasma
[11] = AUC (0 to 24 hrs) in Sprague-Dawley rat plasma at 600 mg/kg/day, po after 14 days; assay type: ADME, organism-based; parameters: dose 600 mg/kg/day, time < 24 hr, route oral; outline: as §1
[12] = target: T2, Amine oxidase [flavin-containing] A (Homo sapiens, UniProt P21397); experiment: Inhibition of human recombinant MAOA
T2 sequence (P21397 whole entry): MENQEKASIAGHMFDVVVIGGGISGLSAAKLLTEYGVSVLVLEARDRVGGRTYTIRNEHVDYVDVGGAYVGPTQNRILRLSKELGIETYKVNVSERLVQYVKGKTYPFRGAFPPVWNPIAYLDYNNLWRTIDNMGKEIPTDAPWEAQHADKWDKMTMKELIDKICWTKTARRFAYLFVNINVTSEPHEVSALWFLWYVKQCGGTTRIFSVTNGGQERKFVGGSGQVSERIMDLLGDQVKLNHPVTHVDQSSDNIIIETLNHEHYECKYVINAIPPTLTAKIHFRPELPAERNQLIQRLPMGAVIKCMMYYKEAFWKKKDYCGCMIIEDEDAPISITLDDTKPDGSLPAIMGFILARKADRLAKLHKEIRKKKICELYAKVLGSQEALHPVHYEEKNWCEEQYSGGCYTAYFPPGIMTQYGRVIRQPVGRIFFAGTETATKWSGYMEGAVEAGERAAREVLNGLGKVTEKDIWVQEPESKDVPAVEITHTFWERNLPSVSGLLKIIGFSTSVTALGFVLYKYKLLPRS

[13] = system: Rattus norvegicus; experiment: Effect on hematology in Sprague-Dawley rat assessed as increase in hemoglobin at 600 mg/kg/day, po after 14 days; assay type: ADME, organism-based; parameters: route oral; conditions: in vivo, 336 h; outline: as §1
[14] = system: Enterococcus faecalis; experiment: Antibacterial activity against vancomycin-resistant Enterococcus faecalis MGH2 EF1 by microbroth technology; assay type: functional; outline: as §3
[15] = Volume of distribution at steady state in dog at 4 mg/kg, iv; assay type: ADME, organism-based, Canis lupus familiaris; parameters: dose 4 mg/kg, route intravenous; conditions: in vivo, read-out: Vdss
[16] = system: Haemophilus influenzae; experiment: Antibacterial activity against Haemophilus influenzae by micro-broth technology; assay type: functional
Outline: (§4)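 MIC determined by broth microdilution, reported in µg/mL.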

[17] = system: Streptococcus pyogenes; experiment: Antibacterial activity against Streptococcus pyogenes C203 by micro-broth technology; assay type: functional
[18] = Volume of distribution at steady state in Sprague-Dawley rat at 10 mg/kg, iv; assay type: ADME, organism-based; parameters: dose 10 mg/kg, route intravenous; conditions: in vivo, read-out: Vdss
[19] = target: Cytochrome P450 2C19 (Homo sapiens, UniProt P33261); experiment: Inhibition of human liver microsome CYP2C19; assay type: ADME, microsomes; outline: as §2
Sequence of Cytochrome P450 2C19 (P33261 whole entry): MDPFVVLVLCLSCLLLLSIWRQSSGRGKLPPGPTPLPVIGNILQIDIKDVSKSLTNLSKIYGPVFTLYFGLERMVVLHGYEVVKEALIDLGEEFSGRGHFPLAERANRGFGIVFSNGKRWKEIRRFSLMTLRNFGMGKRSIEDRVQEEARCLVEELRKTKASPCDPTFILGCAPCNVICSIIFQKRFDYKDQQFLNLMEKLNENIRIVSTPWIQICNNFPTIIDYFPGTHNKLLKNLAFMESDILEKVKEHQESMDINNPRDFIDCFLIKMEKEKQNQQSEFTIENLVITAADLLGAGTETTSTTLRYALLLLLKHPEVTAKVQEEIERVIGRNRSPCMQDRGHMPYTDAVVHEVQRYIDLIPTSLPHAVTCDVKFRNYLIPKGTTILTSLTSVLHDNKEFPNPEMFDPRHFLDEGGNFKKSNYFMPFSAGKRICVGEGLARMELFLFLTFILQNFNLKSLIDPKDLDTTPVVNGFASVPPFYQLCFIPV

[20] = target: Cytochrome P450 3A4 (Homo sapiens, UniProt P08684); experiment: Inhibition of human liver microsome CYP3A4; assay type: ADME, microsomes; outline: as §2
Sequence of Cytochrome P450 3A4 (P08684 whole entry): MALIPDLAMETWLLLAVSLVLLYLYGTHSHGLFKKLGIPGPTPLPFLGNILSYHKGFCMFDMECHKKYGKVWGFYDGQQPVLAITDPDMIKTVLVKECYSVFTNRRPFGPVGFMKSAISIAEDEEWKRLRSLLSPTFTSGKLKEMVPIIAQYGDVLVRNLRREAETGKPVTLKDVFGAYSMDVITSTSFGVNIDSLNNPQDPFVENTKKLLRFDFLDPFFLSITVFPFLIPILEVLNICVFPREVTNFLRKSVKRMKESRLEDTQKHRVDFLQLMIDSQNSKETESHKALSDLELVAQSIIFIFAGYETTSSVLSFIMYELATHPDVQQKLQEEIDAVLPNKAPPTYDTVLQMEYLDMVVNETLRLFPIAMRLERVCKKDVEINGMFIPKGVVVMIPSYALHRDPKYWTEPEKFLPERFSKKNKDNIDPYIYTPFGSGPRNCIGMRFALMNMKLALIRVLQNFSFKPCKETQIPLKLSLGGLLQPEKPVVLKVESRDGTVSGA

[21] = system: Moraxella catarrhalis; experiment: Antibacterial activity against Moraxella catarrhalis by microbroth technology; assay type: functional; outline: as §4
[22] = AUC (0 to 24 hrs) in Sprague-Dawley rat plasma at 200 mg/kg/day, po after 14 days; assay type: ADME, organism-based; parameters: dose 200 mg/kg/day, time < 24 hr, route oral; outline: as §1
[23] = Half life in dog at 20 mg/kg, po; assay type: ADME, organism-based, Canis lupus familiaris; parameters: dose 20 mg/kg, route oral; conditions: in vivo
[24] = system: Enterococcus; experiment: Bacteriostatic activity against Enterococcus after 48 hrs by time kill study; assay type: functional, organism-based
[25] = target: Cytochrome P450 2D6 (Homo sapiens, UniProt P10635); experiment: Inhibition of human liver microsome CYP2D6; assay type: ADME, microsomes; outline: as §2
Sequence of Cytochrome P450 2D6 (P10635 whole entry): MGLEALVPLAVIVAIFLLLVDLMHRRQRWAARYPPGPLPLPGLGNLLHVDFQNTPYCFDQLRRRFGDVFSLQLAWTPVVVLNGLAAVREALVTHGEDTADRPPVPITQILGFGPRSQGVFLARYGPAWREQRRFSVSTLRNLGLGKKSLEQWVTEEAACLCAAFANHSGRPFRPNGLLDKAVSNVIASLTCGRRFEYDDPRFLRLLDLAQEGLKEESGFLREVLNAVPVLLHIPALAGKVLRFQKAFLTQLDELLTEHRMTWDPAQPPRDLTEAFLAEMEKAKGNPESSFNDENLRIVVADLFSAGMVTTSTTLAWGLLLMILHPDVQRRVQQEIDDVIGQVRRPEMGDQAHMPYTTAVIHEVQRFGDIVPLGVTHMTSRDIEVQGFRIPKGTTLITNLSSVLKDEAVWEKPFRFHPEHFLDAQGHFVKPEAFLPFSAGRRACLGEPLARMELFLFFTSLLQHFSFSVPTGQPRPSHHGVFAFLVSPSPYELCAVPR

[26] = system: Rattus norvegicus; experiment: Effect on hematology in Sprague-Dawley rat assessed as increase in hematocrit at 600 mg/kg/day, po after 14 days; assay type: ADME, organism-based; parameters: route oral; conditions: in vivo, 336 h; outline: as §1
[27] = system: Rattus norvegicus; experiment: AUC in Sprague-Dawley rat at 20 mg/kg, po; assay type: ADME, organism-based, Plasma; parameters: dose 20 mg/kg, route oral; conditions: in vivo
[28] = system: Streptococcus pneumoniae; experiment: Bactericidal activity against Streptococcus pneumoniae after 48 hrs by time kill study; assay type: functional, organism-based
Outline: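 Time-kill study: bacteria exposed continuously to drug at 2-16× the MIC and sampled over 48 h to assess eradication.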

[29] = target: Cytochrome P450 2C9 (Homo sapiens, UniProt P11712); experiment: Inhibition of human liver microsome CYP2C9; assay type: ADME, microsomes; outline: as §2
Sequence of Cytochrome P450 2C9 (P11712 whole entry): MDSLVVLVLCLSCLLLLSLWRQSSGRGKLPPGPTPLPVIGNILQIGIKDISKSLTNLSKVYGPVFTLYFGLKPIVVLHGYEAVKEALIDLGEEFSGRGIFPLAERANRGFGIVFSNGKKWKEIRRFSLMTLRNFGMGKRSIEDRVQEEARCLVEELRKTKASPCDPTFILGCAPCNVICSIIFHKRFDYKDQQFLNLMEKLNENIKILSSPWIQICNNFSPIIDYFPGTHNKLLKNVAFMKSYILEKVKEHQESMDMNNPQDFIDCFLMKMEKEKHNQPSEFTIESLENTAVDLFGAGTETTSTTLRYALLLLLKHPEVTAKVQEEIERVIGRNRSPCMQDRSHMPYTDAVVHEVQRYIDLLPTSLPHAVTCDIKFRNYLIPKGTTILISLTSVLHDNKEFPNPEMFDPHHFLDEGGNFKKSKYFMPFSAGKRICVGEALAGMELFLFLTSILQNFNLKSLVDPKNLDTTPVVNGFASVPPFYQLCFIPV

[30] = Cmax in dog at 20 mg/kg, po; assay type: ADME, organism-based, Canis lupus familiaris; parameters: dose 20 mg/kg, route oral; conditions: in vivo
[31] = Cmax in mouse at 20 mg/kg, po; assay type: ADME, organism-based; parameters: dose 20 mg/kg, route oral; conditions: in vivo
[32] = system: Canis familiaris; experiment: AUC in dog at 20 mg/kg, po; assay type: ADME, organism-based, Canis lupus familiaris, Plasma; parameters: dose 20 mg/kg, route oral; conditions: in vivo
[33] = system: Enterococcus faecium; experiment: Antibacterial activity against vancomycin-resistant Enterococcus faecium by micro-broth technology; assay type: functional; outline: as §3
[34] = system: Staphylococcus aureus; experiment: Antibacterial activity against methicillin-resistant Staphylococcus aureus SA1417 in po dosed CD1 mouse systemic infection model assessed as mortality after 7 days; assay type: functional
[35] = system: Rattus norvegicus; experiment: Effect on hematology in Sprague-Dawley rat assessed as decrease in reticulocytes at 600 mg/kg/day, po after 14 days; assay type: ADME, organism-based; parameters: route oral; scale not given: the % may be the effect or the level left; conditions: in vivo, 336 h; outline: as §1
[36] = system: Staphylococcus aureus; experiment: Antibacterial activity against levofloxacin-oxacillin-resistant Staphylococcus aureus UC76 SA1 by micro-broth technology; assay type: functional; outline: as §3
[37] = system: Canis familiaris; experiment: Bioavailability in dog at 20 mg/kg, po; assay type: ADME, organism-based, Canis lupus familiaris; conditions: in vivo
[38] = system: Staphylococcus aureus; experiment: Antibacterial activity against Staphylococcus aureus UC76 in po dosed CD1 mouse systemic infection model assessed as mortality after 7 days; assay type: functional
[39] = system: Rattus norvegicus; experiment: Increase in bone marrow myeloid/erythroid ratio in Sprague-Dawley rat at 600 mg/kg/day, po after 14 days; assay type: ADME, organism-based; parameters: route oral; conditions: in vivo, 336 h
[40] = Half life in mouse at 20 mg/kg, po; assay type: ADME, organism-based; parameters: dose 20 mg/kg, route oral; conditions: in vivo
[41] = system: Staphylococcus aureus; experiment: Antibacterial activity against […] in po dosed CD1 mouse systemic infection model assessed as mortality after 7 days; assay type: functional
[42] = Volume of distribution at steady state in mouse at 4 mg/kg, iv; assay type: ADME, organism-based; parameters: dose 4 mg/kg, route intravenous; conditions: in vivo, read-out: Vdss
[43] = Clearance in mouse at 4 mg/kg, iv; assay type: ADME, organism-based; parameters: dose 4 mg/kg, route intravenous; conditions: in vivo
[44] = Half life in Sprague-Dawley rat at 20 mg/kg, po; assay type: ADME, organism-based; parameters: dose 20 mg/kg, route oral; conditions: in vivo

With `NC(=O)[C@H]1CN(c2ccc([C@H]3CC[S@+]([O-])CC3)c(F)c2)C(=O)O1` the IC50 [1] was 3.4 µM, the Activity [2] was 8% and the Activity [3] was “Toxic”. For the same compound, the MIC [4] was 4 µg/mL (≈ 11.8 µM), the IC50 [5] was over 900 µM and the F [6] was 83%. For the same compound, the Activity [7] was “Active”, the MIC90 [8] was 2 µg/mL (≈ 5.88 µM) and the Cmax [9] was 15900 ng/mL. For the same compound, the AUC [10] was 48.3 µg·h/mL, the AUC at 24 h [11] was 619 µg·h/mL and the IC50 [12] was 546 µM. It also gave an Activity [13] of 8%, an MIC90 [14] of 4 µg/mL (≈ 11.8 µM) and a Vd [15] of 0.7 L/kg. It also gave an MIC [16] of over 8 µg/mL, an MIC [17] of 4 µg/mL (≈ 11.8 µM) and a Vd [18] of 6.2 L/kg. It also gave an IC50 [19] of over 900 µM, an IC50 [20] of over 900 µM and an MIC [21] of over 8 µg/mL. The AUC at 24 h [22] was 223 µg·h/mL, the half-life [23] was 6.2 h and the Activity [24] was “Active”. It also gave an IC50 [25] of over 900 µM, an Activity [26] of 8% and an AUC [27] of 109 µg·h/mL. For the same compound, the Activity [28] was “Active”, the IC50 [29] was over 900 µM and the Cmax [30] was 17900 ng/mL. For the same compound, the Cmax [31] was 12300 ng/mL, the AUC [32] was 76.2 µg·h/mL and the MIC90 [33] was 4 µg/mL (≈ 11.8 µM). For the same compound, the PD50 [34] was 1.7 mg/kg, the Activity [35] was 62% and the MIC90 [36] was 2 µg/mL (≈ 5.88 µM). The F [37] was 64%, the PD50 [38] was 1.25 mg/kg and the Ratio [39] was 4.5. For the same compound, the half-life [40] was 1.5 h, the PD50 [41] was under 5 mg/kg and the Vd [42] was 3.3 L/kg. The clearance [43] was 25.2 mL/min/kg and the half-life [44] was 5.8 h.
